Where “and” joins values, the source holds several entries; their conditions need not be identical. Equal values may be shown once.

Chain of Estrogen receptor (Ovis aries) (Q9TU15 whole entry, looked up, chain 1 of 2): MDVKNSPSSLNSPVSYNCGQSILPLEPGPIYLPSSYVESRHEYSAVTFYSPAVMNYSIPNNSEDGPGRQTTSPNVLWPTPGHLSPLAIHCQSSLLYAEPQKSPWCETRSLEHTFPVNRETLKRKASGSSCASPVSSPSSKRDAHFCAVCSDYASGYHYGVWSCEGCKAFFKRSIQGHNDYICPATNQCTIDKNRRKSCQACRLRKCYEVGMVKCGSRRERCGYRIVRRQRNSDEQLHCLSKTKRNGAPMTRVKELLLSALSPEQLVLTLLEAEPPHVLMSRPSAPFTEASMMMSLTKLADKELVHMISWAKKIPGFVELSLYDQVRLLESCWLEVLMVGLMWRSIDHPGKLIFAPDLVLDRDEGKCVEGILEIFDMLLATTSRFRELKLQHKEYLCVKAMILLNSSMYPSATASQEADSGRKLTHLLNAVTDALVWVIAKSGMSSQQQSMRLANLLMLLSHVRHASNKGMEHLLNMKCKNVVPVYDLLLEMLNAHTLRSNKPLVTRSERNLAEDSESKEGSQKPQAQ
Chain of Estrogen receptor (Ovis aries) (P49885 whole entry, looked up, chain 2 of 2): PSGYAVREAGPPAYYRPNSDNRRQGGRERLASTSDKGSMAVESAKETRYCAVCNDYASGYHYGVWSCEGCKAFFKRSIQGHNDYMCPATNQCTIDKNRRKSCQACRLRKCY

For this assay, the target named is Estrogen receptor (Ovis aries) (UniProt P49885+Q9TU15). The assay is described as follows: Relative binding affinity against the estrogen receptor using lamb uterine cytosol as a source of receptor and [3H]-estradiol as a tracer. It counts as protein assay. The note with it: Uterus. In short, it runs like this:
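Competitive radiometric binding on lamb uterine cytosol (105000g supernatant in 0.05 M Tris-HCl, 0.25 M sucrose, 0.1% β-mercaptoethanol, pH 7.4), 5 mg protein/mL. Incubated 3 h at 0 °C with 2 × 10⁻⁹ M [³H]estradiol plus competitor at nine concentrations, 1×10⁻¹⁰ to 1×10⁻⁶ M. Bound/free separated by protamine sulfate precipitation and filtration, then scintillation counting. Logit-transformed; RBA = IC50 estradiol/competitor ×100; mean of two determinations.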
In the case of `C[C@]12CC[C@@H]3c4ccc(O)cc4CC[C@H]3[C@@H]1CC[C@@]2(O)c1ccccc1`, the RBA was 25%.

For “alpha [Cp Ru[eta5-17beta-estradienonyl] [BF4]”, the RBA was 0.44% and 0.46%.

The molecule 17alpha-ferrocenyl-17beta-estradiol displayed an RBA of 15%.

“(alpha,beta)-[Cp Ru(17beta-estradiol)][PF6-]” had an RBA of 0.1%.

“(17alpha)-[Cp Ruphenyl]-17beta-estradiol)][CF3SO3]” gave an RBA of 0%.

The molecule “(17-alpha-phenyl-17beta-estradiol)tricarbonylchromium” registered an RBA of 11%.

For [Cp Ru(eta5-17beta-estradienonyl)], the RBA turned out to be 0.1%.

On to “(17-alpha(phenylethynyl)-17beta-estradiol)tricarbonylchromium”, for which the RBA was determined as 24%.

In turn, “(alpha,beta)-[Cp*Ru(17beta-estradiol)][CF3SO3]” yielded an RBA of 2.9%.

As for `C[C@]12CC[C@@H]3c4ccc(O)cc4CC[C@H]3[C@@H]1CC[C@@]2(O)C#Cc1ccccc1`, the RBA came out at 27%.
